Laboratory results: publication PMC2649372 (Biochemistry, 2008)
Numbering of substitutions follows the chain as printed. Marks after values point to notes of the source that are not given here.

Key:
Assay in all cases: Agonist-induced currents, voltage clamp electrophysiology in Xenopus oocytes
Type in all cases: cell-based
[1] = target: T1, N128A mutant 5-HT3 receptor (mouse 5-HT3A subunit) (Mus musculus, UniProt P23979, N128A); conditions: N128A
T1 sequence (P23979 24-483 isoform P23979-2 N128A limits assumed): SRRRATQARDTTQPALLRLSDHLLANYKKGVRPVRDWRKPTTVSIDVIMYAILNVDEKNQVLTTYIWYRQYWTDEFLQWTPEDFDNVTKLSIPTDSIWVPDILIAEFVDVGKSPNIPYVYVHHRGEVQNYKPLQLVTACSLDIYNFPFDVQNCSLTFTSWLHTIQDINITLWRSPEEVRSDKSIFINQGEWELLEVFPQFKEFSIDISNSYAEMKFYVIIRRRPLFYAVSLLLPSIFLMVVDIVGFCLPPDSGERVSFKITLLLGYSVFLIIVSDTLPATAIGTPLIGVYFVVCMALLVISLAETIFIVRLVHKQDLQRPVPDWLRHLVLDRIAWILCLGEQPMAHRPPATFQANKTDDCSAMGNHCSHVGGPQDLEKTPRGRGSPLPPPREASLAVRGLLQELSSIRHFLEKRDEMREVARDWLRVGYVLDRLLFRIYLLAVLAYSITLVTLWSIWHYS

[2] = target: T2, WT 5-HT3 receptor (mouse 5-HT3A subunit) (Mus musculus, UniProt P23979); conditions: WT
T2 sequence (P23979 24-483 isoform P23979-2 limits assumed): T1 sequence (P23979 24-483 isoform P23979-2 N128A limits assumed) with A105N

[3] = target: T3, E129-Nha mutant 5-HT3 receptor (mouse 5-HT3A subunit) (Mus musculus, UniProt Q6J1J7)
T3 sequence (Q6J1J7 24-483): T1 sequence (P23979 24-483 isoform P23979-2 N128A limits assumed) with A105N, F436L
Outline: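 Mouse 5-HT3A receptor carrying Nha or Akp, introduced by nonsense suppression. Stage V-VI Xenopus oocytes were co-injected with 5 ng cRNA and 25 ng photodeprotected aminoacyl-tRNA. Controls received tRNA without an amino acid. At 24-72 h, agonist currents were recorded by two-electrode voltage clamp at -60 mV, 22-25 °C, in Ca-free ND96 (pH 7.5).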

[4] = target: T4, E129N mutant 5-HT3 receptor (mouse 5-HT3A subunit) (Mus musculus, UniProt P23979, E129N); conditions: E129N
T4 sequence (P23979 24-483 isoform P23979-2 E129N limits assumed): T1 sequence (P23979 24-483 isoform P23979-2 N128A limits assumed) with A105N, E106N

[5] = target: T5, N128V mutant 5-HT3 receptor (mouse 5-HT3A subunit) (Mus musculus, UniProt P23979, N128V)
T5 sequence (P23979 24-483 isoform P23979-2 N128V limits assumed): T1 sequence (P23979 24-483 isoform P23979-2 N128A limits assumed) with A105V

[6] = oocytes, holding potential −60 mV

SMILES	EC50 [1] [nM]	nH (Hill coefficient) [1]	pEC50 [1]	nH (Hill coefficient) [2]	EC50 [2, 6] [nM]	pEC50 [2, 6]	EC50 [3] [nM]	nH (Hill coefficient) [3]	pEC50 [3]	EC50 [4] [nM]	nH (Hill coefficient) [4]	size of agonist response (current) [4] [µA]	pEC50 ([4]; SR = small (<100 nA) responses)	EC50 [5] [nM]	nH (Hill coefficient) [5]	pEC50 [5]
N=C(N)NC(=N)Nc1cccc(Cl)c1 [mCPBG, m-chlorophenylbiguanide]	1100	1.33 ± 0.08	5.95 ± 0.02	2.03 ± 0.23	470	6.33 ± 0.02	560	1.91 ± 0.60	6.25 ± 0.07	620	1.25 ± 0.19	> 5	6.21 ± 0.05	74	5.07 ± 0.85 ^b	7.13 ± 0.02 ^b
NCCc1c[nH]c2ccc(O)cc12 [5-HT, 5-hydroxytryptamine]		1.34 ± 0.13 ^b		2.54 ± 0.15			3500	1.18 ± 0.12 ^b	5.45 ± 0.04			> 5			3.18 ± 0.60	
